Data set [1] is described as follows: Metabolic stability in mouse liver microsomes assessed as compound remaining after 10 mins. Type of data set: ADME. As to conditions: read-out: Stability.
Data set [2] deals with T1, Glucose-dependent insulinotropic receptor (Homo sapiens) (UniProt Q8TDV5).
T1 sequence (whole entry): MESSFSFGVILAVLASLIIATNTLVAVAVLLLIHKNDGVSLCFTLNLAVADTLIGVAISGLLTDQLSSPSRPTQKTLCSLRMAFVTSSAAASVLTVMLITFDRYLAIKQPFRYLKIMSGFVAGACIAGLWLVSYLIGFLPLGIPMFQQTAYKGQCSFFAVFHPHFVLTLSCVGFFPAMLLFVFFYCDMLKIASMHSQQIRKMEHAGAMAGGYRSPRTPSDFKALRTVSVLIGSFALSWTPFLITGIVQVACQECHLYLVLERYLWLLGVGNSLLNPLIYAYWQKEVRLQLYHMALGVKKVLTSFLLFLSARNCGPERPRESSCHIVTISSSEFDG
Put plainly: Intrinsic activity at human GPR119 expressed in HEK293 cells co-expressing Flp-In-T-Rex assessed as cAMP accumulation after 60 mins relative to propan-2-yl 4-({6-[(2-fluoro-4-methanesulfonylphenyl)amino]pyrimidin-4-yl}oxy)piperidine-1-carboxylate. The data set is classed as functional, cell-based. In a few lines: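 Tetracycline-inducible human GPR119 cells plated 7.5 × 10⁵/well 24 h ahead in growth medium (DMEM, 10% FBS) with 1 ng/ml tetracycline. Compound exposure 60 min, then lysis; cAMP read by enzyme fragment complementation fluorescence. EC₅₀ and Emax derived.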
On the technique in general: Changes in cAMP serve as a functional read-out for many G protein-coupled receptors.

Data set [3] has as its target T2, Glucose-dependent insulinotropic receptor (Homo sapiens, UniProt Q8TDV5).
T2 sequence (Q8TDV5 whole entry): T1 sequence (whole entry)
Put plainly: Agonist activity at human GPR119 expressed in HEK293 cells co-expressing Flp-In-T-Rex assessed as cAMP accumulation after 60 mins. The data set is classed as functional, cell-based. In a few lines:
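Tetracycline-inducible human GPR119 cell line, plated at 7.5 × 10⁵ cells/well 24 h before assay in DMEM with 10% FBS and 1 ng/ml tetracycline. Medium was then swapped for PBS assay buffer containing 25 mM HEPES (pH 7.4), 12 mM glucose, 0.01% FAF-BSA and 0.1 mM IBMX. Cells were exposed to compound for 60 min, then lysed. cAMP was read by enzyme fragment complementation fluorescence; EC50 and Emax reported.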

The target in data set [4] is Glucose-dependent insulinotropic receptor (Homo sapiens) (UniProt Q8TDV5). Put plainly: Agonist activity at human GPR119 expressed in HEK293 cells co-expressing Flp-In-T-Rex assessed as cAMP accumulation after 60 mins.
A short description of data set [5]: Metabolic stability in human liver microsomes assessed as compound remaining after 10 mins. The data set is classed as ADME. As to conditions: read-out: Stability. In general terms: Microsomes from liver hold many membrane-bound enzymes, among them those of drug oxidation.
Data set [6] is described as follows: Aqueous solubility of the compound at pH 6.5. The data set is classed as physicochemical.
A short description of data set [7]: Permeability of the compound by PAMPA. The data set is classed as physicochemical.
The target of data set [8] is T3, Nuclear receptor subfamily 1 group I member 2 (Homo sapiens, UniProt O75469).
T3 sequence (O75469 whole entry): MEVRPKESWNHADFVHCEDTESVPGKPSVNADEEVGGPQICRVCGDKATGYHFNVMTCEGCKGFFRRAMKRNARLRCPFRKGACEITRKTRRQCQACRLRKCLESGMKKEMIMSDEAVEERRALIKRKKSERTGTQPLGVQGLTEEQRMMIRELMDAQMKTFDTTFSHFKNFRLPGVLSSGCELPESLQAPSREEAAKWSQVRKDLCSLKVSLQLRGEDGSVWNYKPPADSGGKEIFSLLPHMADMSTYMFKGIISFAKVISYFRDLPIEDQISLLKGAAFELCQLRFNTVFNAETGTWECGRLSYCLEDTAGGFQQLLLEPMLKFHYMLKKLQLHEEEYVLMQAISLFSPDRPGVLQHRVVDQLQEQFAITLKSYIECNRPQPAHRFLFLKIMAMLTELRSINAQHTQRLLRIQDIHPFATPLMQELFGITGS
Put plainly: Transactivation of PXR (unknown origin).

A short description of data set [9]: Inhibition of CYP450 (unknown origin). Type of data set: ADME. As to conditions: human.

Calls of active or inactive are those of the source. The calls are words filed in the database; no cut-off is given here. Where only a bound is given, the exact number is not on record here.

Here are results for 22 compounds from ChEMBL document CHEMBL3259592, “Synthesis and structure-activity relationship of dihydrobenzofuran derivatives as novel human GPR119 agonists” (Bioorg Med Chem Lett, 2014).

As usually defined, the Emax is the size of the effect at its maximum, as opposed to the concentration needed. In general, EC50 refers to the midpoint of the concentration-response curve. Consider `CCCS(=O)(=O)N1CC=C(c2ccc3c(c2)CC(C2CCN(c4ncc(C5CC5)cn4)CC2)O3)CC1` (racemic), for which the figures for the remaining at 10 min in [1] and in [5] were 3% and 58%, respectively. For the same compound, in [2], the Emax is 85%. Moreover, the EC50 in data set [3] is 0.067 µM. Also, the result in data set [4] was Active.
On to `CCCc1cnc(N2CCC(C3Cc4c(F)c(C5=CCN(S(=O)(=O)CCC(C)(C)O)CC5)cc(F)c4O3)CC2)nc1` (racemic), for which the remaining at 10 min in [1] amounted to 61%; in data set [5], 55%. The Emax in data set [2] is 82%. For the same compound, the EC50 in data set [3] worked out at 0.101 µM.
As for `CCCc1cnc(N2CCC(C3Cc4cc(C5=CCN(S(=O)(=O)CCC)CC5)ccc4O3)CC2)nc1` (racemic), the figures for the remaining at 10 min in data set [1] and in data set [5] were 58% and 71%, respectively. In addition, the Emax in [2] was 107%. The EC50 in [3] is 0.082 µM. In addition, in data set [4], the result was Active.
`CCCc1cnc(N2CCC(C3Cc4cc(N5CCN(S(=O)(=O)CCC)CC5)ccc4O3)CC2)nc1` (racemic): the remaining at 10 min was 44% in [1] and 82% in data set [5]. In addition, the Emax in data set [2] came to 74%. Further, in data set [3], the EC50 came to 0.544 µM.
For `CCCc1cnc(N2CCC(C3Cc4cc(C5CCN(S(=O)(=O)CCC)CC5)ccc4O3)CC2)nc1` (racemic) the same measures were 52%, 70%, 43% and 0.386 µM.
For the compound `CCCS(=O)(=O)N1CC=C(c2ccc3c(c2)CC(C2CCN(Cc4ccccc4)CC2)O3)CC1` (racemic), the Emax in [2] came to 88%. For the same compound, in data set [3], the concentration giving a half-maximal response (EC50) came to 0.521 µM. The outcome in [4] was Active.
Regarding `CCCc1cnc(N2CCC(C3Cc4cc(C5=CCN(S(=O)(=O)CCCCO)CC5)cc(F)c4O3)CC2)nc1` (racemic), the remaining at 10 min came to 59% in data set [1] and 73% in [5]. In addition, the Emax in [2] is 98%. Further, the EC50 in data set [3] came to 0.06 µM.
Consider `CCCS(=O)(=O)N1CC=C(c2ccc3c(c2)CC(C2CCN(C(=O)OC4CCCCC4)CC2)O3)CC1` (racemic), for which the Emax in data set [2] came to 56%. Besides, the EC50 in [3] was determined as 0.051 µM. In addition, the result in [4] was Active.
Consider `CCCc1cnc(N2CCC(C3(C)Cc4cc(C5=CCN(S(=O)(=O)CCC)CC5)ccc4O3)CC2)nc1` (racemic), for which the remaining at 10 min worked out at 52% in [1] and 68% in data set [5]. Also, in data set [2], the Emax was 48%. The EC50 in data set [3] is 0.07 µM.
For `CCCc1cnc(N2CCC(C3Cc4cc(C5=CCN(S(=O)(=O)CCCO)CC5)cc(F)c4O3)CC2)nc1` (racemic) the same measures were 60%, 100%, 92% and 0.122 µM.
Regarding `CCCc1cnc(N2CCC(C3Cc4c(F)c(C5=CCN(S(=O)(=O)CCCO)CC5)cc(F)c4O3)CC2)nc1` (racemic), the remaining at 10 min in data set [1] worked out at 82%; in data set [5], 89%. In addition, in data set [2], the Emax amounted to 86%. Also, in data set [3], the EC50 stood at 0.016 µM.
Usually solubility stands for the dissolved amount per volume that the medium holds. For `CCCc1cnc(N2CCC(C3Cc4c(F)c(C5=CCN(S(=O)(=O)CCC)CC5)cc(F)c4O3)CC2)nc1` (racemic), the remaining at 10 min in [1] was found to be 80%; in [5] it was 78%. In addition, the Emax in data set [2] came out at 119%. Also, in data set [3], the EC50 was 0.002 µM. In addition, the solubility in data set [6] (aqueous, read-out: solubility) is below 1 µg/mL. Also, the permeability entry in data set [7] is given as “permeable”. In addition, the Activity entry in data set [8] is recorded as “Not Active”. In [9], the “inhibition (INH)” value is on record as “Not Active”.
In the case of `CCCS(=O)(=O)N1CC=C(c2ccc3c(c2)CC(C2CCN(c4ncc(Cl)cn4)CC2)O3)CC1` (racemic), the remaining at 10 min in data set [1] was determined as 45%; in data set [5], 48%. Besides, in data set [2], the Emax amounted to 88%. Further, the EC50 in [3] came to 0.078 µM. For the same compound, the outcome in [4] was Active.
Consider `CCCS(=O)(=O)N1CC=C(c2ccc3c(c2)CC(C2CCN(c4ncc(C(F)(F)F)cn4)CC2)O3)CC1` (racemic), for which the Emax in data set [2] was found to be 118%. In addition, in [3], the EC50 worked out at 0.014 µM. Also, the result in [4] was Active. Moreover, the solubility result in [6] (buffer) was “Insoluble”. For the same compound, the remaining at 10 min in data set [5] is 58%.
On to `CCCc1cnc(N2CCC(C3Cc4c(ccc(C5=CCN(S(=O)(=O)CCC)CC5)c4F)O3)CC2)nc1` (racemic), for which the remaining at 10 min in [1] is 78%; in data set [5] it was 87%. The Emax in data set [2] was determined as 123%. Moreover, the EC50 in [3] amounted to 0.005 µM. Besides, in data set [6] (aqueous, read-out: solubility), the solubility was below 1 µg/mL. Further, the permeability entry in [7] was “permeable”. Besides, in data set [8], the Activity result was “Not Active”. Moreover, the “inhibition (INH)” value in data set [9] is recorded as “Not Active”.
In the case of `CCCc1cnc(N2CCC(C3Cc4cc(-c5ccc(S(C)(=O)=O)cc5F)ccc4O3)CC2)nc1` (racemic), in [2], the Emax came out at 53%. For the same compound, the EC50 in data set [3] turned out to be 0.541 µM.
Take `CCCS(=O)(=O)N1CC=C(c2ccc3c(c2)CC(C2CCN(S(=O)(=O)CCC)CC2)O3)CC1` (racemic): the Emax in [2] came to 43%. In addition, the EC50 in data set [3] amounted to 1 µM. The outcome in data set [4] was Active.
Turning to `CCCc1cnc(N2CCC(C3Cc4cc(C5=CCN(S(=O)(=O)CCC)CC5)cc(F)c4O3)CC2)nc1` (racemic), the remaining at 10 min was 74% in data set [1] and 97% in [5]. Besides, the Emax in data set [2] was found to be 93%. Also, the EC50 in data set [3] amounted to 0.062 µM.
The corresponding values for `CCCc1cnc(N2CCC(C3(C)Cc4cc(C5=CCN(S(=O)(=O)CCCCO)CC5)ccc4O3)CC2)nc1` (racemic) are 70%, 67%, 67% and 0.028 µM.
`CCCc1cnc(N2CCC(C3(C)Cc4cc(C5=CCN(S(=O)(=O)CCCO)CC5)ccc4O3)CC2)nc1` (racemic): the remaining at 10 min in data set [1] stood at 42%; in [5], 72%. Also, the Emax in data set [2] was 78%. The EC50 in data set [3] was 0.078 µM.
For the compound `CCCS(=O)(=O)N1CC=C(c2ccc3c(c2)CC(C2CCN(C(=O)OC(C)C)CC2)O3)CC1` (racemic), the remaining at 10 min was determined as 12% in [1] and 10% in data set [5]. For the same compound, the Emax in data set [2] was found to be 61%. Further, the EC50 in data set [3] is 0.103 µM. Further, the result in [4] was Active.
With `CCCS(=O)(=O)N1CC=C(c2ccc3c(c2)CC(C2CCN(c4ccc(C(F)(F)F)cn4)CC2)O3)CC1` (racemic), the remaining at 10 min was found to be 46% in [1] and 47% in data set [5]. Besides, the Emax in data set [2] amounted to 99%. Besides, the EC50 in [3] was determined as 0.034 µM. In data set [4], the result was Active.
